# Experimental data taken from ChEMBL document CHEMBL3286105, “Design, synthesis and antifungal activity of novel triazole derivatives containing substituted 1,2,3-triazole-piperdine side chains” (2014).
# Experiments:
# Assay type in all cases: functional
# Nannizzia gypsea = assay: Antifungal activity against Microsporum gypseum assessed as growth inhibition by serial dilution method
# Outline: (§1)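 Compounds were dissolved in DMSO and diluted in growth medium. Incubation was at 28 °C. MIC was the lowest concentration with turbidity at the 80% inhibition threshold relative to the drug-free growth control.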
# Candida parapsilosis = assay: Antifungal activity against Candida parapsilosis assessed as growth inhibition after 24 hrs by serial dilution method; conditions: Lodderomyces parapsilosis
# Outline: (§2)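 Candida strains were ATCC or clinical isolates. Compounds were dissolved in DMSO and serially diluted in growth medium. Plates were incubated at 35 °C and read at 24 h. MIC was the lowest concentration giving turbidity at […]80% inhibition relative to the growth control.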
# Nakaseomyces glabratus = assay: Antifungal activity against Candida glabrata assessed as growth inhibition after 24 hrs by serial dilution method; outline: as §2
# Cryptococcus neoformans = assay: Antifungal activity against Cryptococcus neoformans assessed as growth inhibition after 72 hrs by serial dilution method
# Outline: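 Compounds were taken up in DMSO and diluted in growth medium. Incubation was at 35 °C with MIC read at 72 h. MIC was the lowest concentration at which turbidity reached the 80% inhibition cutoff against the untreated growth control.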
# Candida albicans = assay: Antifungal activity against Candida albicans assessed as growth inhibition after 24 hrs by serial dilution method; outline: as §2
# Aspergillus fumigatus = assay: Antifungal activity against Aspergillus fumigatus assessed as growth inhibition after 7 days by serial dilution method; conditions: 168 h
# Trichophyton rubrum = assay: Antifungal activity against Trichophyton rubrum assessed as growth inhibition by serial dilution method; outline: as §1
SMILES,MIC80 (Nannizzia gypsea) [mg/L],MIC80 (Candida parapsilosis) [mg/L],MIC80 (Nakaseomyces glabratus) [mg/L],MIC80 (Cryptococcus neoformans) [mg/L],MIC80 (Candida albicans) [mg/L],MIC80 (Aspergillus fumigatus) [mg/L],MIC80 (Trichophyton rubrum) [mg/L]
CCOC(=O)c1cn(C2CCN(CC(O)(Cn3cncn3)c3ccc(F)cc3F)CC2)nn1 (configuration not stated),> 64,> 64,32,> 64,8,> 64,> 64
COCc1cn(C2CCN(CC(O)(Cn3cncn3)c3ccc(F)cc3F)CC2)nn1 (configuration not stated),2,0.5,0.25,0.25,0.125,16,0.5
CCC(C)n1ncn(-c2ccc(N3CCN(c4ccc(OCC5COC(Cn6cncn6)(c6ccc(Cl)cc6Cl)O5)cc4)CC3)cc2)c1=O (configuration not stated) [ITRACONAZOLE],2,4,1,2,1,1,0.5
OC(CN1CCC(n2cc(-c3ccc(OC(F)(F)F)cc3)nn2)CC1)(Cn1cncn1)c1ccc(F)cc1F (configuration not stated),4,2,0.5,0.125,0.0125,8,0.5
O=C(O)CCCc1cn(C2CCN(CC(O)(Cn3cncn3)c3ccc(F)cc3F)CC2)nn1 (configuration not stated),32,8,4,4,0.5,> 64,4
OC(CN1CCC(n2cc(C3CCCC3)nn2)CC1)(Cn1cncn1)c1ccc(F)cc1F (configuration not stated),64,8,4,8,0.5,> 64,16
OC(CN1CCC(n2cc(Cc3ccccc3)nn2)CC1)(Cn1cncn1)c1ccc(F)cc1F (configuration not stated),4,1,1,0.5,0.125,32,1
CN(C)c1ccc(-c2cn(C3CCN(CC(O)(Cn4cncn4)c4ccc(F)cc4F)CC3)nn2)cc1 (configuration not stated),4,2,2,1,0.25,8,2
O=C(O)c1cn(C2CCN(CC(O)(Cn3cncn3)c3ccc(F)cc3F)CC2)nn1 (configuration not stated),> 64,64,8,16,4,> 64,> 64
COC(=O)CCCc1cn(C2CCN(CC(O)(Cn3cncn3)c3ccc(F)cc3F)CC2)nn1 (configuration not stated),8,4,2,4,0.25,64,4
CCCc1cn(C2CCN(CC(O)(Cn3cncn3)c3ccc(F)cc3F)CC2)nn1 (configuration not stated),4,1,0.25,0.5,0.125,16,1
CCc1cn(C2CCN(CC(O)(Cn3cncn3)c3ccc(F)cc3F)CC2)nn1 (configuration not stated),8,1,0.5,1,0.125,64,1
COc1cccc(-c2cn(C3CCN(CC(O)(Cn4cncn4)c4ccc(F)cc4F)CC3)nn2)c1 (configuration not stated),32,4,2,0.125,0.125,> 64,4
OC(Cn1cncn1)(Cn1cncn1)c1ccc(F)cc1F [FLUCONAZOLE],32,2,1,1,0.25,> 64,8
OC(CN1CCC(n2cc(-c3ccc(Br)cc3)nn2)CC1)(Cn1cncn1)c1ccc(F)cc1F (configuration not stated),2,1,0.5,0.125,0.125,> 64,0.25
OCCCc1cn(C2CCN(CC(O)(Cn3cncn3)c3ccc(F)cc3F)CC2)nn1 (configuration not stated),> 64,> 64,16,> 64,8,> 64,> 64
OC(CN1CCC(n2cc(-c3ccccc3)nn2)CC1)(Cn1cncn1)c1ccc(F)cc1F (configuration not stated),4,1,1,0.25,0.125,> 64,0.5
OC(CN1CCC(n2cc(C3CC3)nn2)CC1)(Cn1cncn1)c1ccc(F)cc1F (configuration not stated),8,1,0.25,1,0.125,64,2
OCCCCc1cn(C2CCN(CC(O)(Cn3cncn3)c3ccc(F)cc3F)CC2)nn1 (configuration not stated),> 64,32,8,32,4,> 64,64
CC(O)c1cn(C2CCN(CC(O)(Cn3cncn3)c3ccc(F)cc3F)CC2)nn1 (configuration not stated),> 64,> 64,16,64,8,> 64,> 64
OCc1cn(C2CCN(CC(O)(Cn3cncn3)c3ccc(F)cc3F)CC2)nn1 (configuration not stated),> 64,> 64,32,64,8,> 64,> 64
OC(CN1CCC(n2cc(-c3cccnc3)nn2)CC1)(Cn1cncn1)c1ccc(F)cc1F (configuration not stated),16,1,1,0.125,0.125,64,4
CC(=O)c1ccc(-c2cn(C3CCN(CC(O)(Cn4cncn4)c4ccc(F)cc4F)CC3)nn2)cc1 (configuration not stated),2,0.5,0.5,0.125,0.0625,64,1
OCCc1cn(C2CCN(CC(O)(Cn3cncn3)c3ccc(F)cc3F)CC2)nn1 (configuration not stated),> 64,> 64,16,> 64,4,> 64,> 64
OC(c1ccccc1)c1cn(C2CCN(CC(O)(Cn3cncn3)c3ccc(F)cc3F)CC2)nn1 (configuration not stated),> 64,8,8,32,2,16,32
Cc1ccccc1-c1cn(C2CCN(CC(O)(Cn3cncn3)c3ccc(F)cc3F)CC2)nn1 (configuration not stated),64,0.5,0.5,0.25,0.125,> 64,0.5
